ARFGAP1 inhibitor = inhibitors of rat ARFGAP1. Q62848. Arfgap1-stimulated ARF1 GTP hydrolysis, GDP FP detection. inhibition, % at 16.5 µM. 360,000 compounds, 0.26% hits. AID 651572;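 active means inhibition above a per-plate limit, mean inhibition of low control wells plus 3 SD, cut at about 25% in these data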;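 further: 0% = DMSO wells with enzyme and 100% = wells lacking Arfgap1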
Target sequence (Q62848 1-136 limits assumed): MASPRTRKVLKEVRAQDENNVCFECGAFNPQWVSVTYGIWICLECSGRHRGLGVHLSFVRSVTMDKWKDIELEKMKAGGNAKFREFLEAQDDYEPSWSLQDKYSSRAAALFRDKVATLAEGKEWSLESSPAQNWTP
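System: truncated rat Arfgap1 GAP domain / Benchmarks: high control wells lacking Arfgap1, low control full reaction with DMSO / Times: compound-enzyme preincubation 20 min, reaction 120 min, detection 60 min, 25 °C / Repeats: one replicate per compound / Also added: human ARF1(Δ1-17)-GTP substrate / Measured by: Tracer-displacement fluorescence polarization with EDTA stop, 620/688 nm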
ASAP1 inh = blocks human ASAP1-stimulated Arf1 GTP hydrolysis | 360,000 compounds, 0.19% hits | inhibition, % at 16.5 µM | GDP FP detection | Q9ULH1; in the data active means inhibition above about 25%;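 further: 0% = vehicle with enzyme and substrate and 100% = no enzyme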
APOBEC3G inh = blocks human APOBEC3G single-stranded DNA deamination; Q9HC16; recombinant A3G, ssDNA deamination FAM/TAMRA fluorescence; inhibition, % at 20 µM; 330,000 compounds, 0.28% hits; AID 493012;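 active means inhibition of at least 40% at 20 µM, with no more than 30% in the related APOBEC3A deaminase screen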;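 further: plate controls were DMSO wells with A3G for no effect and wells lacking A3G enzyme for full effect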
Target sequence (Q9HC16 whole entry, looked up): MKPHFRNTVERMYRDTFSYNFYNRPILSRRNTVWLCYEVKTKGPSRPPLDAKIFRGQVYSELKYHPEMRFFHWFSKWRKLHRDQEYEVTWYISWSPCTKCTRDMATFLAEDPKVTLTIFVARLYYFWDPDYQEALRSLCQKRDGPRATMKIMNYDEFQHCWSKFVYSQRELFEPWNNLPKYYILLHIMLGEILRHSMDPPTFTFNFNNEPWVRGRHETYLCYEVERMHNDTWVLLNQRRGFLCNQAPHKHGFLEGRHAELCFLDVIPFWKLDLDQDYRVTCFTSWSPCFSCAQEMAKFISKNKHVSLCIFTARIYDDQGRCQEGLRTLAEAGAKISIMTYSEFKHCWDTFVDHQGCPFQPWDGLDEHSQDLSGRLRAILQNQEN
Statin myotox sup = suppressors of simvastatin-induced myotoxicity in C2C12 myotubes | ATP luminescence, 48 h; scaled: DMSO 0, geranylgeraniol control 100 | rescue of ATP level, % at 7.49 µM | 330,000 compounds, 0.78% hits | AID 602340;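 active means mean ATP rescue above about 67%, or every replicate alone reaching that limit, limit read from the data, passing the limit was not always enough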;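 further: myotubes were challenged with 10 µM simvastatin during compound exposure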
APOBEC3A inh = inhibitors of human APOBEC3A DNA deaminase | P31941 | recombinant A3A, FAM/TAMRA ssDNA deamination fluorescence | inhibition, % at 20 µM | 330,000 compounds, 0.41% hits | AID 493011;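 active means at least 40% inhibition at 20 µM here, with at most 30% in a related deaminase screen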;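 further: plate controls were A3A with DMSO for no effect and wells lacking A3A enzyme for full effect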
SUMO Mot1 rescue = inhibitors of SUMOylation pathway: yeast Mot1-301 growth rescue. S. cerevisiae Mot1-301 growth rescue, ATP luminescence, 38.5C; percent above DMSO median, 100 means doubled. growth rescue, % at 18.8 µM. 320,000 compounds, 1% hits. AID 2716;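 active means every valid replicate shows activation above 250% relative to neutral control wells; inactive means the rest, any valid replicate at or below 250%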;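 further: OY570 slx delta 5 strain wells were the positive control but not used for scaling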
A3G conf = APOBEC3G (human) deaminase inhibition, confirmed; inhibition, % at 20 µM; shares compounds with APOBEC3G inh; 890 compounds, 72% hits; recombinant A3G ssDNA deaminase, UDG/FAM-TAMRA fluorescence;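 active means inhibition reaching a set limit in any replicate at 20 µM, the limit being 80% of the first screen's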
UDG ctr A3G = inhibits E. coli UDG, flagging false APOBEC3G inhibitors. shares compounds with APOBEC3G inh. UDG counterscreen, FAM/TAMRA oligo fluorescence. inhibition, % at 20 µM. 710 tested, under 10 active. AID 504715;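 active means compounds giving 40% or more inhibition at 20 µM in any one of the three replicates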;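 further: plate controls were DMSO wells with UDG and oligo for no effect and DMSO wells lacking both for full effect; inhibitors lower the FAM signal released by uracil excision and alkaline cleavage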
The depositor's hits bear a star; . = not tested or not shown. Rows were chosen to be rich in hits. Some 2.1% of all compounds tested hit in one or more screens of this group.

SMILES | ARFGAP1 inhibitor | ASAP1 inh | APOBEC3G inh | Statin myotox sup | APOBEC3A inh | SUMO Mot1 rescue | A3G conf | UDG ctr A3G
CCCNC(=O)C[C@H]1CC[C@H]2[C@H](COc3ccc(NC(=O)c4cc(C)on4)cc3C(=O)N2C)O1 | . | . | . | 19 | . | . | . | .
CCn1c(-c2csc(C(C)C)c2)n[nH]c1=S | -4 | 5 | 51* | -8 | 2 | -5 | 0 | .
CCn1c(SCC(=O)Nc2ccc(OC)c(OC)c2)nnc1-c1ccco1 | -9 | -3 | 43* | . | -4 | -9 | -5 | -4
CO[C@H]1CN(C)C(=O)c2cc(NC(=O)C3CCC3)ccc2OC[C@@H](C)N(C)C[C@H]1C | . | . | . | 0 | . | . | . | .
O=[N+]([O-])c1ccc(N2CCN(c3ccc(O)cc3)CC2)cn1 | 10 | -2 | 47* | 30 | 2 | -1 | 13 | .
O=C(O)C1CC(c2ccc(F)cc2)=NO1 (centres undefined) | -9 | -3 | 74* | 29 | 23 | 0 | 73* | 3
CN(C)S(=O)(=O)c1cc(NC(=O)CN2CCN(c3ccc(O)cc3)CC2)ccc1Cl | 8 | -11 | 58* | . | -2 | -16 | 17 | -6
C[C@H](CO)N1C[C@H](C)[C@@H](CN(C)Cc2ccncc2)Oc2c(NC(=O)Nc3ccc4c(c3)OCO4)cccc2C1=O | . | . | . | 2 | . | . | . | .
Cc1cccc(-n2ccnc2SCC(=O)Nc2nnc(C)s2)c1 | -19 | 0 | 49* | 1 | -2 | 198 | -5 | -4
CC1(C)O[C@@H]2[C@H](O1)[C@@H](COS(=O)(=O)O)O[C@H]2n1c(=S)[nH]c2c(=O)[nH]c(N)nc21 | 0 | -6 | 49* | 1 | -2 | -10 | 74* | -2
O=C(C[C@H]1CC[C@@H]2[C@H](COC[C@@H](O)CN2C(=O)Nc2ccc(F)cc2)O1)NCCc1ccccc1 | . | . | . | -27 | . | . | . | .
O=C(C1CCCC1)N1CCCC(Nc2ccc(F)cc2)C1 (centres undefined) | -3 | 0 | -4 | 8 | -3 | 1 | . | .
COc1ccc(C(=O)NC2CCN(CC(=O)NC3CCCCC3)CC2)cc1 | -4 | 2 | -7 | 2 | -3 | -2 | . | .
Cc1cc(NC(=O)CCCC(=O)NCc2ccccc2)no1 | -7 | 6 | 44* | . | 0 | -10 | 0 | .
CO[C@@H]1CN(C)C(=O)c2cc(NC(=O)NC3CCCCC3)ccc2OC[C@H](C)N(C)C[C@@H]1C | . | . | . | -3 | . | . | . | .
CCCc1cc(-c2n[nH]c(=S)n2CC)cs1 | 2 | 6 | 43* | . | -5 | 4 | 79* | -5
Cc1ccc(SSc2cc(C)ccc2N)c(N)c1 | 4 | -4 | 79* | 35 | 2 | 6 | 86* | .
Cc1ccc(C(=O)NNC(=S)NC(=O)COc2ccccc2)cc1 | 16 | -6 | 53* | . | -4 | -4 | 50* | -4
O=[N+]([O-])c1ccccc1/C=N/n1c(-c2ccccc2)n[nH]c1=S | 5 | -5 | 51* | 11 | -10 | -12 | 81* | -5
CCn1ncc(/C=N\NC(=O)c2ccc3c(c2)c(C)c(C)n3Cc2ccccc2)c1C | 10 | 15 | 70* | 44 | -3 | 65 | 0 | -4
C[C@H]1CN([C@@H](C)CO)C(=O)Cc2cc(NC(=O)Nc3ccc4c(c3)OCO4)ccc2O[C@@H]1CN(C)S(=O)(=O)c1ccccc1 | . | . | . | -29 | . | . | . | .
COc1cccc(/C=N/n2c(-c3cc(C)[nH]n3)n[nH]c2=S)c1OC | 3 | 0 | 43* | . | -3 | -17 | 85* | -4
COc1cc(C2CC(=O)N3CN(c4ccccc4C)CSC3=C2C#N)cc(OC)c1OC (centres undefined) | 8 | 6 | 49* | . | 0 | 15 | 33* | .
CNC(=O)C[C@H]1CC[C@H]2[C@@H](COc3ccc(NC(=O)Nc4cccc(C)c4)cc3C(=O)N2C)O1 | . | . | . | 12 | . | . | . | .
COc1ccccc1C(=O)NNC(=O)Cc1ccccc1 | 2 | 14 | -8 | -2 | -5 | 0 | . | .

Screening results from PubChem.
